Test results: PubChem BioAssay AID624056 (Southern Research Specialized Biocontainment Screening …, 2012)
Values joined by “and” are separate entries in the source; they are usually repeats but may differ in a detail not shown here. Identical values can stand only once. Active and inactive are the calls of the source.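 The calls were made as follows: active = compounds specific to the target that block phage lysis by more than 30% when retested across doses; inactive = the rest, not confirmed on retesting.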

Test system: not listed separately
Test: E. coli EV36 sensitization to T7 phage – EV36 K1 hybrid, OD600, round 7, dose response (AID 624056)
Conditions: E. coli EV36 T7 phage lysis inhibition, OD600; at 5 µM (top of the series)
How it was run: (§1)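 Material: Escherichia coli strain EV36, a K1 capsule/K-12 hybrid; quantity: 1:100 dilution of overnight culture; buffer or medium: LB broth; reagent: T7 bacteriophage; compound dosing: two-fold dilution series, 1% DMSO; incubation: 1.5 h compound pre-exposure at 37 °C shaking, then 3 h post-phage; detection: absorbance at 600 nm before and 3 h after phage addition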

In the case of `O=C(NC1CCNCC1)c1ccc2ncsc2c1`, the phage lysis inhibition is reported as 121% (inactive).
For `O=C(Nc1cc(-c2ccc(OC(F)(F)F)cc2)sc1C(=O)O)c1cc2ccccc2o1`, the phage lysis inhibition was 2.17% (inactive).
With `O=C(Nc1cc(-c2ccc(OC(F)(F)F)cc2)sc1C(=O)O)c1cccc(F)c1` the phage lysis inhibition was 75.5% (inactive).
For `CC(C)(C)c1ccc(-c2cc(NC(=O)c3ccc(Br)s3)c(C(=O)O)s2)cc1`, the phage lysis inhibition was -11.6% (inactive).
With `O=C(NCCc1ccncc1)c1ccc2ncsc2c1` the phage lysis inhibition was 124% (inactive).
With `O=C(Nc1ccncc1)c1ccc2ncsc2c1` the phage lysis inhibition was 126% (inactive).
For `O=C(NCc1ccncc1)c1ccc2ncsc2c1`, the phage lysis inhibition was 123% (inactive).
For `O=C(Nc1cc(-c2ccc(OCCCC(F)(F)F)cc2)sc1C(=O)O)c1cc(Br)c(Br)o1`, the phage lysis inhibition was -21.6% (inactive) and -21.4% (inactive).

Test system: E. coli EV36 T7 phage lysis inhibition, OD600
Test: as above
Conditions: not given
How it was run: as §1

First: CCCCOc1ccc(-c2cc(NC(=O)c3c(F)cc(F)cc3F)c(C(=O)O)s2)cc1
Second: CCCOc1ccc(-c2cc(NC(=O)c3c(F)cc(F)cc3F)c(C(=O)O)s2)cc1
The IC50 of the first is 1.6-fold lower: 330 nM for the first, 530 nM for the second.

Going from `O=C(O)c1sc(-c2ccc(OC(F)(F)F)cc2)cc1NC(=O)c1c(F)cccc1F` to `O=C(O)c1sc(-c2ccc(OCC(F)(F)F)cc2)cc1NC(=O)c1c(F)cccc1F`, the IC50 falls from 1360 nM to 350 nM (3.9-fold). The second is the more potent here.

`CCOc1ccc(-c2cc(NC(=O)c3c(F)cc(F)cc3F)c(C(=O)O)s2)cc1` and `O=C(O)c1sc(-c2ccc(OCC(F)(F)F)cc2)cc1NC(=O)c1c(F)cc(F)cc1F` are within 1.5-fold of each other in IC50: 1830 nM for the first, 1880 nM for the second.

Going from `O=C(Nc1cc(-c2ccc(OCCC(F)(F)F)cc2)sc1C(=O)O)c1ccc(Br)o1` to `O=C(Nc1cc(-c2ccc(OCCCC(F)(F)F)cc2)sc1C(=O)O)c1ccc(Br)o1`, the IC50 rises from 320 nM to 480 nM (1.5-fold).

First: CCCc1ccc(-c2cc(NC(=O)c3c(F)cc(F)cc3F)c(C(=O)O)s2)cc1
Second: CCCc1ccc(-c2cc(NC(=O)c3c(F)cccc3F)c(C(=O)O)s2)cc1
The IC50 of the first is 2.7-fold higher: 1520 nM for the first, 560 nM for the second. The second is the more potent here.

`[N-]=[N+]=NCCOc1ccc(-c2cc(NC(=O)c3c(F)cccc3F)c(C(=O)O)s2)cc1` and `CCCCOc1ccc(-c2cc(NC(=O)c3c(F)cccc3F)c(C(=O)O)s2)cc1` are within 1.5-fold of each other in IC50: 310 nM for the first, 290 nM for the second.

Compared with `O=C(O)c1sc(-c2ccc(OCCCC(F)(F)F)cc2)cc1NC(=O)c1c(F)cccc1F`, `O=C(O)c1sc(-c2ccc(OCCC(F)(F)F)cc2)cc1NC(=O)c1c(F)cccc1F` is 1.8-fold lower in IC50: 90 nM for the first, 50 nM for the second. The second is the more potent here.

Going from `CCCc1ccc(-c2cc(NC(=O)c3cc(Br)c(Br)o3)c(C(=O)O)s2)cc1` to `CCCCOc1ccc(-c2cc(NC(=O)c3cc(Br)c(Br)o3)c(C(=O)O)s2)cc1`, the IC50 falls from 2350 nM to 960 nM (2.4-fold). The second is the more potent here.

Compared with `O=C(Nc1cc(-c2ccc(OCC(F)(F)F)cc2)sc1C(=O)O)c1ccc(Br)o1`, `O=C(Nc1cc(-c2ccc(OC(F)(F)F)cc2)sc1C(=O)O)c1ccc(Br)o1` is 3.5-fold higher in IC50: 330 nM for the first, 1170 nM for the second. The first is the more potent here.

Going from `CCOc1ccc(-c2cc(NC(=O)c3c(F)cccc3C(F)(F)F)c(C(=O)O)s2)cc1` to `CCOc1ccc(-c2cc(NC(=O)c3c(F)cccc3F)c(C(=O)O)s2)cc1`, the IC50 falls from 2650 nM to 410 nM (6.5-fold). The second is the more potent here.

`O=C(O)c1sc(-c2ccc(OCCCC(F)(F)F)cc2)cc1NC(=O)c1c(F)cc(F)cc1F` and `O=C(O)c1sc(-c2ccc(OCCC(F)(F)F)cc2)cc1NC(=O)c1c(F)cc(F)cc1F` cannot be ordered by IC50: under 650 nM for the first, 440 nM for the second.

First: O=C(Nc1ccncc1)c1ccc2ncsc2c1
Second: CCCCOc1ccc(-c2cc(NC(=O)c3ccc(Br)o3)c(C(=O)O)s2)cc1
The IC50 of the first is 2.1-fold higher: 660 nM for the first, 320 nM for the second.

In the case of `CCCc1ccc(-c2cc(NC(=O)c3ccc(Br)o3)c(C(=O)O)s2)cc1`, the IC50 is reported as 340 nM.
